Assay results published in ChEMBL document CHEMBL4834403, “Design and Synthesis of Novel Epigenetic Inhibitors Targeting Histone Deacetylases, DNA Methyltransferase 1, and Lysine Methyltransferase G9a with In Vivo Efficacy in Multiple Myeloma” (J Med Chem, 2021).

How the values were obtained:
NCI-H929 = assay: Antiproliferative activity against human NCI-H929 cells assessed as inhibition of cell proliferation measured up to 72 hrs by CellTiter96 Aqueous one reagent based assay; format: functional; conditions: NCI-H929, 72 h, time hrs <=72
[1] = Antiproliferative activity against human KMS-28BM cells assessed as inhibition of cell proliferation measured up to 72 hrs by CellTiter96 Aqueous one reagent based assay; format: functional; conditions: time hrs <=72
[2] = Apparent oral clearance in BALB/c RAG2-/- gammaC-/- mouse at 10 mg/kg, ip using 80% saline 10% Tween20 and 10% DMSO formulation measured up to 24 hrs by UPLC-triple quadrupole MS analysis; format: ADME, organism-based; conditions: in vivo
[3] = Intrinsic clearance in human pooled hepatocytes; format: ADME, cell-based, Hepatocyte; conditions: read-out: CLH
[4] = Toxicity in BALB/c RAG2-/- gammaC-/- mouse xenografted with human MM1.S cells assessed as effect on body weight at 10 mg/kg, ip administered for 5 consecutive days followed by 2 days rest and measured after 35 days; format: organism-based; conditions: in vivo, 840 h, time 35 day
[5] = molecular target: Histone deacetylase 3/Nuclear receptor corepressor 2 (HDAC3/NCoR2) (Homo sapiens, UniProt O15379); assay: Inhibition of full length human C-terminal His-tagged HDAC3/human N-terminal GST-agged NCOR2 using fluorogenic acetylated peptide as substrate incubated for 30 mins by fluorescence plate reader assay; format: protein-complex assay
Histone deacetylase 3/Nuclear receptor corepressor 2 (HDAC3/NCoR2), sequence (O15379 whole entry): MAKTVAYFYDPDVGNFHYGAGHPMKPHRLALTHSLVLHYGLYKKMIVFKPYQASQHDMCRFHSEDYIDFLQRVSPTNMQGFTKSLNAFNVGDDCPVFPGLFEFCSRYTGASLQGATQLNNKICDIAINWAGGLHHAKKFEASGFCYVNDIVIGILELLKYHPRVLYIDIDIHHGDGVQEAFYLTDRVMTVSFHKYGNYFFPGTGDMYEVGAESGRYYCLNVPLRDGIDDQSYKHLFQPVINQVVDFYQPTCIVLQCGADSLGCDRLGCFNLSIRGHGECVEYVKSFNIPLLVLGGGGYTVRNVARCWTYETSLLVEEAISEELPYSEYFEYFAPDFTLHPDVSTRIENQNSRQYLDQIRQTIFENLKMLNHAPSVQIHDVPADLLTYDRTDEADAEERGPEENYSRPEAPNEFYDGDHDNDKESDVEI
Histone deacetylase 3/Nuclear receptor corepressor 2 (HDAC3/NCoR2), sequence (Q9Y618 whole entry, further chain): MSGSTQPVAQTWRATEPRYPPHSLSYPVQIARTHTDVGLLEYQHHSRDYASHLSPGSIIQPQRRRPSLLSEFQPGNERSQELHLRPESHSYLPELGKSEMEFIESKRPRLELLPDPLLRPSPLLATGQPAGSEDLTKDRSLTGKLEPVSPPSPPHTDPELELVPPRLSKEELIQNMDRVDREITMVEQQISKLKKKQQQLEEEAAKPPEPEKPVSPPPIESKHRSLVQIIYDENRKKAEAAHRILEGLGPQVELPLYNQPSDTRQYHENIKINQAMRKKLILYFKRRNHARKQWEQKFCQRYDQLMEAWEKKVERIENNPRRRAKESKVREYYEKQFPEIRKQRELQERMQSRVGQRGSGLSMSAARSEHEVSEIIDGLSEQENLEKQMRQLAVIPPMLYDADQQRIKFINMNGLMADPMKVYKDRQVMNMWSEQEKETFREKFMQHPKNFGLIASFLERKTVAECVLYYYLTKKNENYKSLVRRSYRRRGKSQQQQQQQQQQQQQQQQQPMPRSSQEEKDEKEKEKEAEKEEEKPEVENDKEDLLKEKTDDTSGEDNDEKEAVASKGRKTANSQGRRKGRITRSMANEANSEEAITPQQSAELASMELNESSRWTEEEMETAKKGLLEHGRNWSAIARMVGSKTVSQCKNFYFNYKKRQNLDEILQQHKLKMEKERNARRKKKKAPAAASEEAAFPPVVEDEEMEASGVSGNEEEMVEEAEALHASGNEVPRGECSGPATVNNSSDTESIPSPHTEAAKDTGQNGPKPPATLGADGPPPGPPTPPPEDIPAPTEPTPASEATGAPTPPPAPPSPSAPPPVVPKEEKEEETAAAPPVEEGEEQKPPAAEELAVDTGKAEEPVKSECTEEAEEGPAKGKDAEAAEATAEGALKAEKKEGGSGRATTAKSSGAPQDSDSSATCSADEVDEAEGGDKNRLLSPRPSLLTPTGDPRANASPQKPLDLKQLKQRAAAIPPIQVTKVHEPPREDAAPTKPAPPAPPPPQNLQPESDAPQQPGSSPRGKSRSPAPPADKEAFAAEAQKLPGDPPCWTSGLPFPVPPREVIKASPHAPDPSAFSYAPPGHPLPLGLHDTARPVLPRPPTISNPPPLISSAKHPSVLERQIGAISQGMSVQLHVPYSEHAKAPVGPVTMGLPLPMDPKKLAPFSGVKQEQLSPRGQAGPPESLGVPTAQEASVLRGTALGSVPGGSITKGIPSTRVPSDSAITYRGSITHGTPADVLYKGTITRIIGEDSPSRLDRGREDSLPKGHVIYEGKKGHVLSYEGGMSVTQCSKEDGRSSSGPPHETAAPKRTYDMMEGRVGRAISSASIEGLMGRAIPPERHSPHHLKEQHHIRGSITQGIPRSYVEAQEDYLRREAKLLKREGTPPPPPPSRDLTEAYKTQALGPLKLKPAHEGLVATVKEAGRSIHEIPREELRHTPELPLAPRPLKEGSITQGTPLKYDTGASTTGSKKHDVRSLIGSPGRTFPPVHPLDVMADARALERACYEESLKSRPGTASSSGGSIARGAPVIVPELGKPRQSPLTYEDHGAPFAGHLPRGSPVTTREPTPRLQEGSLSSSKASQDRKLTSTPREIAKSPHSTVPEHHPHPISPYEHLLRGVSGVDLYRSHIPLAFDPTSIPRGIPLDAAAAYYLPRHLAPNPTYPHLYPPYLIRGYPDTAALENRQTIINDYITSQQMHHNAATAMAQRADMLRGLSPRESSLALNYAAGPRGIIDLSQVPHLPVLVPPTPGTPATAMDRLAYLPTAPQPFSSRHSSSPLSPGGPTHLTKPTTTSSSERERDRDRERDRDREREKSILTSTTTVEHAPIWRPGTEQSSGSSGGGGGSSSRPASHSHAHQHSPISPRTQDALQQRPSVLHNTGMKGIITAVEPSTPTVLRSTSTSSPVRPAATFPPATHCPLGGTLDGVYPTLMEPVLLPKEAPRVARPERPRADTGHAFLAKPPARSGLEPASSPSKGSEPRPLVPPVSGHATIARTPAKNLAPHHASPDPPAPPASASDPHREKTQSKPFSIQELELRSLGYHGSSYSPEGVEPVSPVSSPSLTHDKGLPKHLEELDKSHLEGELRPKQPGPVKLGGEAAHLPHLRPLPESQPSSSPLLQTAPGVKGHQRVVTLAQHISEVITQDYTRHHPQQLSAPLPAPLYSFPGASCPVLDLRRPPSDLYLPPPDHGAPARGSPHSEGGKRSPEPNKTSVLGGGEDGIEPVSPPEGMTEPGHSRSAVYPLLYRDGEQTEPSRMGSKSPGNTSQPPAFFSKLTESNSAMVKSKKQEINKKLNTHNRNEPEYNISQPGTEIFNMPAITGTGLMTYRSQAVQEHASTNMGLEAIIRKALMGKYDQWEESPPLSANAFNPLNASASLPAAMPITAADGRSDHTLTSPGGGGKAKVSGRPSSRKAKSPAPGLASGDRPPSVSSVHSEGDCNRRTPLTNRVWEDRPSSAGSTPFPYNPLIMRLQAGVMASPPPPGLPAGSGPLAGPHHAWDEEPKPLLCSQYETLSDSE

Histone deacetylase 1 = Histone deacetylase 1 (Homo sapiens, UniProt Q13547); assay: Inhibition of full length human C-terminal His-tagged/C-terminal Flag-tagged HDAC1 using fluorogenic acetylated peptide as substrate incubated for 30 mins by fluorescence plate reader assay
Histone deacetylase 1, sequence (Q13547 whole entry): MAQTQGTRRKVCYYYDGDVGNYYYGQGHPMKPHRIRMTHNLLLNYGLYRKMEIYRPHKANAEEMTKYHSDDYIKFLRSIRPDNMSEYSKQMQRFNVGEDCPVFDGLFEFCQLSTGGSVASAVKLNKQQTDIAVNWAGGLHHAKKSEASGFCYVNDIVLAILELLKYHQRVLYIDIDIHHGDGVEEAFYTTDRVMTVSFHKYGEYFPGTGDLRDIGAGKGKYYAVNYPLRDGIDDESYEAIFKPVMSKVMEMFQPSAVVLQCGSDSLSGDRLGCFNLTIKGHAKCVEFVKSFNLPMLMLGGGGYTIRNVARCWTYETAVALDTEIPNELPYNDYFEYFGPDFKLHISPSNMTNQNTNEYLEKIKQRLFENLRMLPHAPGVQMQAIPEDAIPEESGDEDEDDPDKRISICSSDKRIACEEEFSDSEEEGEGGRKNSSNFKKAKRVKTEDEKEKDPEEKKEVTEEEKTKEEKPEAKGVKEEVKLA

MM1.S [6] = assay: Antitumor activity against human MM1.S cells xenografted in BALB/c RAG2-/- gammaC-/- mouse assessed as reduction in tumor volume at 10 mg/kg, ip administered for 5 consecutive days followed by 2 days rest and measured after 35 days (reference value: 3836 +/- 1696 mm3); format: functional; conditions: time 35 day
MM1.S [7] = assay: Antiproliferative activity against human MM1.S cells assessed as inhibition of cell proliferation measured up to 72 hrs by CellTiter96 Aqueous one reagent based assay; format: functional
JJN-3 = assay: Antiproliferative activity against human JJN-3 cells assessed as inhibition of cell proliferation measured up to 72 hrs by CellTiter96 Aqueous one reagent based assay; format: functional; conditions: JJN-3, 72 h, time hrs <=72
CYP3A4 = CYP3A4 (Homo sapiens, UniProt P08684); assay: Inhibition of CYP3A4 in human liver microsomes at 10 uM incubated for 10 mins in presence of NADPH by LC-MS/MS analysis relative to control; format: ADME
CYP3A4, sequence (P08684 whole entry): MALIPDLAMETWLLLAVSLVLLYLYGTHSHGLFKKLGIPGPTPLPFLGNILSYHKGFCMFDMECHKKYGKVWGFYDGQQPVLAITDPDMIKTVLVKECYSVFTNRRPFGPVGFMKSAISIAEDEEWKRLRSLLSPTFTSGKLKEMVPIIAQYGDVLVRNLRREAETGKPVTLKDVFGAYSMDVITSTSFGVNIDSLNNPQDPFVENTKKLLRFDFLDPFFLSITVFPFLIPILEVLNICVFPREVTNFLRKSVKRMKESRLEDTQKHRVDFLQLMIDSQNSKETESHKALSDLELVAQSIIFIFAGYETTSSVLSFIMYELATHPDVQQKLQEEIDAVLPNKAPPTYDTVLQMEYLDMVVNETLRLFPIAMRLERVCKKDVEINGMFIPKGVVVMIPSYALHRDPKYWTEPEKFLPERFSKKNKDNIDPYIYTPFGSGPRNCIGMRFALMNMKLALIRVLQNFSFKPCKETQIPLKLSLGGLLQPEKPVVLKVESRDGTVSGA

[8] = molecular target: T1, Histone-lysine N-methyltransferase EHMT2 (Homo sapiens, UniProt Q96KQ7); assay: Inhibition of human G9a enzyme using histone monomethyl-H3K9 peptide as substrate incubated for 1 hr in presence of SAM by TR-FRET assay
T1 sequence (Q96KQ7 whole entry): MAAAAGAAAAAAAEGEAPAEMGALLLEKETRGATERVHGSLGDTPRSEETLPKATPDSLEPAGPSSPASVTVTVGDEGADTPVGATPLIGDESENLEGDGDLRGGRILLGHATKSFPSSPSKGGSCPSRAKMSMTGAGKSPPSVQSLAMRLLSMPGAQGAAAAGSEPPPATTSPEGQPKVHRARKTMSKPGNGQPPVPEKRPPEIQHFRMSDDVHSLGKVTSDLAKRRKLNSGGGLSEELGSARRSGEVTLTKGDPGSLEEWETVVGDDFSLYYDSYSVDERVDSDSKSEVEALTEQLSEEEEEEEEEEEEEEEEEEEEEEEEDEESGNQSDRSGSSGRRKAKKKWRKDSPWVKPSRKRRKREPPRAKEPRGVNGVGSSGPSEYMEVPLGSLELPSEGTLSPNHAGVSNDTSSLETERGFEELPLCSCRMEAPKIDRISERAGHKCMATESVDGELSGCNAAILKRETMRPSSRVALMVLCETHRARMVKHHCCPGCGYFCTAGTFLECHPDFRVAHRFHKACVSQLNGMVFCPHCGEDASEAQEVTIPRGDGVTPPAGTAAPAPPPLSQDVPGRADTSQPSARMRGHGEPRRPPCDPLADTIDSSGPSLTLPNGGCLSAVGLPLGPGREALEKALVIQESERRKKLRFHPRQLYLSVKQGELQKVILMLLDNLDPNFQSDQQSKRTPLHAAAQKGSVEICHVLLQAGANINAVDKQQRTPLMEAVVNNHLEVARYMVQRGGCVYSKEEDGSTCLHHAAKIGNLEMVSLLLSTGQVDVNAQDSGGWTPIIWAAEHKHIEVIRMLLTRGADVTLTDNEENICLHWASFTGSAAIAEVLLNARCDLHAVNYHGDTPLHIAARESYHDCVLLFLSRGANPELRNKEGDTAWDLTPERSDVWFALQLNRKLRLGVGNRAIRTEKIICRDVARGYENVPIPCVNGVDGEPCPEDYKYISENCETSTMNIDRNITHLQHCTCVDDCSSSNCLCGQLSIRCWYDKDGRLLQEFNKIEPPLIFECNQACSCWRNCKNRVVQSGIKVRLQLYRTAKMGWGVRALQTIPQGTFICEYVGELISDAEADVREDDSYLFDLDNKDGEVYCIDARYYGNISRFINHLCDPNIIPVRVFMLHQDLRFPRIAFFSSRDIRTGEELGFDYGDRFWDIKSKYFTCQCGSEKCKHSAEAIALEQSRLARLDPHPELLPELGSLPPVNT

THLE-2 = assay: Cytotoxicity against human THLE-2 cells assessed as decrease in cell viability measured after 72 hrs by Vialight-plus cell proliferation assay; format: cell-based; conditions: thle-2, 72 h
Procedure, shortened: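 Human THLE-2 cells exposed to compound for 72 h. Cytotoxicity reported as LC50 and pLC50, averaged from at least two independent experiments on different days.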

[9] = Apparent oral clearance in BALB/c RAG2-/- gammaC-/- mouse at 10 mg/kg, ip measured up to 24 hrs by UPLC-triple quadrupole MS analysis; format: ADME, organism-based; conditions: in vivo
[10] = Apparent volume of distribution during terminal phase in BALB/c RAG2-/- gammaC-/- mouse at 10 mg/kg, ip using 80% saline 10% Tween20 and 10% DMSO formulation measured up to 24 hrs by UPLC-triple quadrupole MS analysis; format: ADME, organism-based; conditions: in vivo, read-out: Vz/F
[11] = Half life in BALB/c RAG2-/- gammaC-/- mouse at 10 mg/kg, ip using 80% saline 10% Tween20 and 10% DMSO formulation measured up to 24 hrs by UPLC-triple quadrupole MS analysis; format: ADME, organism-based; conditions: in vivo
[12] = Toxicity in mouse assessed as mouse death at 5 mg/kg, ip after 15 mins; format: organism-based; conditions: in vivo, 0.25 h
Procedure, shortened: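 Observation made during a preliminary pharmacokinetic study with i.p. dosing, n = 5 mice per dose level, with blood extraction after administration.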

[13] = time hrs <=72, read-out: pGI50 (converted)

Row | SMILES | GI50 (NCI-H929) | GI50 [1] | CL/F [2] | CLint scaled [3] | Activity [4] | IC50 [5] | IC50 (Histone deacetylase 1) | Activity (MM1.S [6]) | GI50 (MM1.S [7]; time hrs <=72, read-out: GI50) | GI50 (MM1.S [7]; [13]) | GI50 (JJN-3) | inhibition at 10 min, 10 µM (CYP3A4) | IC50 [8] | LC50 (THLE-2) | pLC50 (THLE-2) | CL/F [9] | Vd/F [10] | half-life [11] | Activity [12]
1 | COc1cc2nc(-c3ccc(C)o3)cc(NCC3CCN(c4ncc(C(=O)NO)cn4)CC3)c2cc1OC | 103 nM | 547 nM | 8.83 mL/min | 54.2 mL/min/kg | Non-Toxic | 18 nM | 7 nM | 1788 mm3 | 32 nM | 31.6 nM | 482 nM | 50.8% | > 10000 nM | 794 nM | 6.1 | 13.3 mL/min | 6.56 L | 8.46 h | –
2 | COc1cc2c(NCC3CCN(c4ncc(C(=O)NO)cn4)CC3)cc(-c3ccc(C)o3)nc2cc1OCCCN1CCCC1 | 981 nM | 1300 nM | – | – | – | 5 nM | 3 nM | – | 2080 nM | 2090 nM | 6040 nM | – | 269 nM | 10900 nM | 4.96 | – | – | – | Toxic
